Consider five substances from paper PMC4684756 (Nature immunology, 2015).

Test [1] concerns the target p4B10 / H-2L^d mini-MHC m31r (murine). In words: SPR.
Test [2] addresses pCPA12 / H-2L^d mini-MHC m31r (murine). In words: SPR. A general note: Surface plasmon resonance follows binding to a sensor surface in real time, without labels.
Test [3] addresses pCPB7 / H-2L^d mini-MHC m31r (murine). In words: SPR.
The target of test [4] is pCPB9 / H-2L^d mini-MHC m31r (murine). Kind of test: SPR.
Test [5] concerns the target pCPC5 / H-2L^d mini-MHC m31r (murine). Kind of test: SPR.
In test [6] the target is pCPE3 / H-2L^d mini-MHC m31r (murine). In words: SPR.
A further test deals with CD8+ 42F3 T cells. Kind of test: IL-2 release dose response of CD8+ 42F3 T cells to peptide-pulsed APCs. The format is cell-based, murine. As to conditions: for maximal IL-2 response (high / medium / low): transduced CD8+ 42F3 cells, among CD8-dependent agonists; for IL-2 agonist character (in words): titrated IL-2 response in CD8+ 42F3 T cells. The essentials:
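Murine 58−/− hybridoma (TCRα−β−) expressing CD8αβ, retrovirally transduced with 42F3 TCR, co-cultured 1:1 with LM1.8-L^dW97R APCs (5x10⁴ cells; grown in RPMI/10% FBS) and titrated peptide for 20 h at 37°C. Peptide stocks were 50mM in DMSO, diluted in RPMI. IL-2 in supernatants was measured by HRP-colorimetric ELISA. EC50 and Emax came from the titration curves.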

pKd: −log10 of the molar value. “Also recorded” adds a separate entry of the source.

For orientation: pKd means the negative decadic logarithm of the Kd, by convention in mol/L. A lower pKd goes with a large Kd. One may read the koff as the rate constant with which the complex falls apart. A lower koff goes with a long-lived complex. A word on the kon: it is the rate constant with which the complex forms. Read a low kon as slow association. In the case of 42F3 TCR, the pKd is 5.00 in test [1], 5.70 in test [2], 6.00 in test [5] and 6.15 in test [6]. For the same substance, the koff was above 0.5 s⁻¹ in test [1]; 0.0579 s⁻¹ in test [2]; 0.0579 s⁻¹ in test [3]; 0.0668 s⁻¹ in test [4]; 0.197 s⁻¹ in test [5]; 0.166 s⁻¹ in test [6]. For the same substance, the on-rate constant (kon) in test [2] came out at 31400 M⁻¹ s⁻¹; in test [3], 495000 M⁻¹ s⁻¹; in test [6], 58600 M⁻¹ s⁻¹.
For the substance FLSPFWFDI [p5E8], the “maximal IL-2 response (high / medium / low)” value in the test on CD8+ 42F3 T cells was “high”.
Turning to MPAGRPWDL [pCPE3], the “IL-2 agonist character (in words)” value in the test with CD8+ 42F3 T cells is “weak agonist; also recorded: partial agonist”.
For SPAPRPLDL [pCPC5], the “IL-2 agonist character (in words)” value in the test with CD8+ 42F3 T cells is listed as “partial IL-2 responses; also recorded: partial agonist”.
For the substance VPYMAEFGM [pCPA12], in the test on CD8+ 42F3 T cells, the “IL-2 agonist character (in words)” value is “partial IL-2 responses; also recorded: partial agonist” and the “maximal IL-2 response (high / medium / low)” value is listed as “medium”.
